Laboratory results as given in paper PMC6437634 (Acta Pharmaceutica Sinica. B, 2018).
pIC50: −log10 of the molar value. Blank lines part the entries; values can stand above or below the compound they belong to.

Assays:
[1] = target: FGFR1 kinase (Homo sapiens, UniProt P11362); experiment: ELISA kinase assay FGFR1; assay type: biochemical
[2] = In vitro metabolic stability, human liver microsomal intrinsic clearance; assay type: in vitro ADME; settings: liver microsomes, pH 7.4
Outline: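 Human liver microsomes (0.5 mg/mL) were preincubated 5 min at 37 °C with 1 μmol/L test compound in 0.1 mol/L phosphate buffer pH 7.4 with EDTA and MgCl2. NADPH started the reaction. Samples taken at 0, 5, 10 and 30 min at 37 °C were quenched with equal-volume cold acetonitrile and centrifuged. Remaining parent compound was quantified by LC–MS/MS.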

[3] = target: CYP3A4 (Homo sapiens, UniProt P08684); experiment: CYPs direct inhibition CYP3A4; assay type: in vitro ADME; settings: liver microsomes, pH 7.4
Chain of CYP3A4 (P08684 whole entry): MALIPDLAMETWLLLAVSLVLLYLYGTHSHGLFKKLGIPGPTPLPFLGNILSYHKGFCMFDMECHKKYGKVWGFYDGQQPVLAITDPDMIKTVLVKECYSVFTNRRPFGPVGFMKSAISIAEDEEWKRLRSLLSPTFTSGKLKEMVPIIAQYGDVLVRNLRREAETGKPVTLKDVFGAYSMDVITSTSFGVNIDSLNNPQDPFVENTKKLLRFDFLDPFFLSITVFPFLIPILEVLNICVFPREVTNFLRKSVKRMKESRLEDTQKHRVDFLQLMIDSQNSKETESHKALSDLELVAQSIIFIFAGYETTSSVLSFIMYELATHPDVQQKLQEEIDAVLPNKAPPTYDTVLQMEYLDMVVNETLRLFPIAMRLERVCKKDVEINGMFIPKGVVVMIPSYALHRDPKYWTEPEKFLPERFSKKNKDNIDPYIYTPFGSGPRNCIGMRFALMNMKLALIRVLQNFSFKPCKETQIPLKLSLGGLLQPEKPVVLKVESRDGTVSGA

[4] = system: CYPs; experiment: CYP time-dependent inhibition; assay type: in vitro ADME, human; settings: kobs lower than 200 (10^-4/min) considered no TDI inhibition

Chain of FGFR1 kinase (P11362 22-822): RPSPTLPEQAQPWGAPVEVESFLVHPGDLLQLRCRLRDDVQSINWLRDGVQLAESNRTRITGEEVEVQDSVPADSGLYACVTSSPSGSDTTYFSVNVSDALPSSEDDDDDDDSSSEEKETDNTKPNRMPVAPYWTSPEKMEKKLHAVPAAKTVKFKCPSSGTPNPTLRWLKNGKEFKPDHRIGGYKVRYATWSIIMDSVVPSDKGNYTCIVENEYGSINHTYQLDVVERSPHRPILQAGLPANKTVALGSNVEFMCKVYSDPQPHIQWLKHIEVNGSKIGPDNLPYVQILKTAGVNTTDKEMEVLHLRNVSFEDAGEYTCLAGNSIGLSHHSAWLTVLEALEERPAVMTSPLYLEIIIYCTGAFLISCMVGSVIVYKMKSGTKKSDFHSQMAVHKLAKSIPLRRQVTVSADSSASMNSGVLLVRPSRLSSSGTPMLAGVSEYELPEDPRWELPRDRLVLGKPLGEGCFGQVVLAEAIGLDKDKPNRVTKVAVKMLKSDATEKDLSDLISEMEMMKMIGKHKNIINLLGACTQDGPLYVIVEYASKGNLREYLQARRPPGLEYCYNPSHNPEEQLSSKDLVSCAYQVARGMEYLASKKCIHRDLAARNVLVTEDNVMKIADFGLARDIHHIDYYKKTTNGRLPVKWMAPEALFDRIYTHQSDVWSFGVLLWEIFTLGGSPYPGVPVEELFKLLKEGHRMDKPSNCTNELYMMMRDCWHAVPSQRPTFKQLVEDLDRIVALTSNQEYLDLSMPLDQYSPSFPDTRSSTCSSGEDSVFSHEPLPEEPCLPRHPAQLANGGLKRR

SMILES: COc1cc(OC)c(Cl)c(CCc2cnc3ccn(S(=O)(=O)c4ccccc4)c3n2)c1Cl [Compound 7, 3-(2,6-Dichloro-3,5-dimethoxyphenethyl)-5-(phenylsulfonyl)-5H-pyrrolo[2,3-b]pyrazine]
pIC50 [1]: 7.85

SMILES: COc1cc(CCc2cnc3ccn(S(=O)(=O)c4cn(CCF)cn4)c3n2)c(F)c(OC)c1 [Compound 33, 3-(2-Fluoro-3,5-dimethoxyphenethyl)-5-((1-(2-fluoroethyl)-1H-imidazol-4-yl)sulfonyl)-5H-pyrrolo[2,3-b]pyrazine]
FGFR1 enzymatic inhibitory activity (in words) [1]: equipotent enzymatic activity as compound 32

SMILES: CCOc1cccc(CCc2cnc3ccn(S(=O)(=O)c4cn(C)cn4)c3n2)c1 [Compound 30, 3-(3-Ethoxyphenethyl)-5-((1-methyl-1H-imidazol-4-yl)sulfonyl)-5H-pyrrolo[2,3-b]pyrazine]
FGFR1 enzymatic inhibitory activity (in words) [1]: decreased dramatically

SMILES: COc1cc(OC)c(F)c(/C=C/c2cnc3ccn(S(=O)(=O)c4cn(C)cn4)c3n2)c1F [Compound 34, (E)-3-(2,6-Difluoro-3,5-dimethoxystyryl)-5-((1-methyl-1H-imidazol-4-yl)sulfonyl)-5H-pyrrolo[2,3-b]pyrazine]
FGFR1 enzymatic inhibitory activity (in words) [1]: equipotent enzymatic activity as compound 32

Other lines, results leading:

microsomal CLint at 1 μmol/L [2]: 38 µL/min/mg
inhibition at 20 min, 10 μmol/L [3]: 96%
TDI (time-dependent inhibition), CYPs affected [4]: No inhibition
SMILES: COc1cc(CCc2cnc3ccn(S(=O)(=O)c4c[nH]cn4)c3n2)cc(OC)c1 [Compound 12, 5-((1H-Imidazol-4-yl)sulfonyl)-3-(3,5-dimethoxyphenethyl)-5H-pyrrolo[2,3-b]pyrazine]

FGFR1 inhibition ratio ([1]; at 0.1 μmol/L): about 75%
SMILES: COc1cc(CCc2cnc3ccn(S(=O)(=O)c4ccccc4)c3n2)cc(OC)c1 [Compound 5, 3-(3,5-Dimethoxyphenethyl)-5-(phenylsulfonyl)-5H-pyrrolo[2,3-b]pyrazine]

FGFR1 enzymatic inhibitory activity (in words) [1]: single digit nanomolar activity
microsomal CLint at 1 μmol/L [2]: 212 µL/min/mg
inhibition at 20 min, 10 μmol/L [3]: 88%
SMILES: COc1cc(CCc2cnc3ccn(S(=O)(=O)c4cn(C)cn4)c3n2)cc(OC)c1 [Compound 20]

FGFR1 enzymatic inhibitory activity (in words) [1]: picomolar range
microsomal CLint at 1 μmol/L [2]: 50 µL/min/mg
inhibition at 20 min, 10 μmol/L [3]: 90%
TDI (time-dependent inhibition), CYPs affected [4]: No inhibition
SMILES: COc1cc(OC)c(Cl)c(CCc2cnc3ccn(S(=O)(=O)c4c[nH]cn4)c3n2)c1Cl [Compound 29]

pIC50 [1]: 9.40
SMILES: COc1cc(CCc2cnc3ccn(S(=O)(=O)c4cn(C)cn4)c3n2)c(F)c(OC)c1 [Compound 32, 3-(2-Fluoro-3,5-dimethoxyphenethyl)-5-((1-methyl-1H-imidazol-4-yl)sulfonyl)-5H-pyrrolo[2,3-b]pyrazine]
